The values below come from ChEMBL document CHEMBL3102852, “Design, synthesis and cytotoxic activity of novel sulfonylurea derivatives of podophyllotoxin” (Bioorg Med Chem, 2014).

A value given as a limit tells only on which side of the number the result lay.

A word on the IC50: it is the point on the concentration scale where inhibition reaches its midpoint. A higher IC50 goes with weaker potency.

Common to all, as to type: functional, cell-based
Assay [1] has as its system DU-145. Description: Cytotoxicity against human DU145 cells after 72 hrs by sulforhodamine B assay. To be noted: DU-145, 72 h. Summed up: (§1)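 Cells seeded at 3-5 × 10^3 per well in RPMI-1640 with 10% FBS containing various sample concentrations, incubated 72 h. Attached cells fixed with cold 50% trichloroacetic acid for 30 min, stained with 0.04% SRB for 30 min, bound dye solubilized in 10 mM Tris-base, absorbance read at 515 nm. Triplicate experiments; KBvin is a vincristine-selected MDR KB subline.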
(In general: In SRB staining, fixed cells bind dye roughly in proportion to their protein.)

Assay [2] in a line: Cytotoxicity against multidrug-resistant human KBVIN cells after 72 hrs by sulforhodamine B assay. Summed up: as §1
The test system of assay [3] is KB. Description: Cytotoxicity against human KB cells after 72 hrs by sulforhodamine B assay. In short, it runs like this: as §1
In assay [4] the test system is A549. Description: Cytotoxicity against human A549 cells after 72 hrs by sulforhodamine B assay. To be noted: A549, 72 h. Summed up: as §1

Consider `CCS(=O)(=O)NC(=O)N[C@@H]1c2cc3c(cc2[C@@H](c2cc(OC)c(O)c(OC)c2)[C@H]2C(=O)OC[C@@H]21)OCO3`, for which the IC50 in assay [1], in assay [2], in assay [3] and in assay [4] was more than 20 µM in each case.
Turning to `COc1cc([C@@H]2c3cc4c(cc3[C@@H](NC(=O)NS(=O)(=O)c3ccccc3)[C@H]3COC(=O)[C@H]23)OCO4)cc(OC)c1OC`, the half-maximal inhibitory concentration (IC50) in assay [1] was determined as 1.44 µM; in assay [2] it was 1.76 µM; in assay [3], 1.41 µM; in assay [4], 1.6 µM.
With `COc1cc([C@@H]2c3cc4c(cc3[C@@H](NC(=O)NS(=O)(=O)c3ccc(C(C)C)cc3)[C@H]3COC[C@H]23)OCO4)cc(OC)c1OC`, the half-maximal inhibitory concentration (IC50) in assay [1] was determined as 11.9 µM; in assay [2], 13.2 µM; in assay [3], 11 µM; in assay [4], 11.8 µM.
As to `CCCCS(=O)(=O)NC(=O)N[C@@H]1c2cc3c(cc2[C@@H](c2cc(OC)c(O)c(OC)c2)[C@H]2C(=O)OC[C@@H]21)OCO3`, the IC50 is 11.9 µM in assay [1], 14 µM in assay [2], 10.9 µM in assay [3] and 7.96 µM in assay [4].
The matching figures for `CCS(=O)(=O)NC(=O)N[C@@H]1c2cc3c(cc2[C@@H](c2cc(OC)c(OC)c(OC)c2)[C@H]2C(=O)OC[C@@H]21)OCO3`: more than 20 µM, more than 20 µM, more than 20 µM and more than 20 µM.
The compound `COc1cc([C@@H]2c3cc4c(cc3[C@@H](O[C@@H]3O[C@@H]5CO[C@@H](C)O[C@H]5[C@H](O)[C@H]3O)[C@H]3COC(=O)[C@H]23)OCO4)cc(OC)c1O` [ETOPOSIDE] displayed an IC50 in assay [2] of more than 20 µM.
Turning to `COc1cc([C@@H]2c3cc4c(cc3[C@@H](NC(=O)NS(=O)(=O)c3ccc(Cl)cc3)[C@H]3COC(=O)[C@H]23)OCO4)cc(OC)c1O`, the IC50 in assay [1] amounted to 11.5 µM; in assay [2], 7.95 µM; in assay [3] it was 10.6 µM; in assay [4], 9.03 µM.
The matching figures for `COc1ccc(S(=O)(=O)NC(=O)N[C@@H]2c3cc4c(cc3[C@@H](c3cc(OC)c(OC)c(OC)c3)[C@H]3COC[C@@H]32)OCO4)c(OC)c1`: 14.3 µM, more than 20 µM, 12 µM and 14.9 µM.
For `COc1cc([C@@H]2c3cc4c(cc3[C@@H](NC(=O)NS(=O)(=O)c3ccc(C)cc3)[C@H]3COC(=O)[C@H]23)OCO4)cc(OC)c1O`, the half-maximal inhibitory concentration (IC50) in assay [1], in assay [2], in assay [3] and in assay [4] was more than 20 µM throughout.
For `COc1cc([C@@H]2c3cc4c(cc3[C@@H](NC(=O)NS(C)(=O)=O)[C@H]3COC(=O)[C@H]23)OCO4)cc(OC)c1O`, the IC50 in assay [1], in assay [2], in assay [3] and in assay [4] was more than 20 µM throughout.
On to `COc1ccc(S(=O)(=O)NC(=O)N[C@@H]2c3cc4c(cc3[C@@H](c3cc(OC)c(O)c(OC)c3)[C@H]3C(=O)OC[C@@H]32)OCO4)cc1`, for which the IC50 in assay [1] amounted to 9.66 µM; in assay [2], 8.79 µM; in assay [3], 9.49 µM; in assay [4], 7.67 µM.
As to `COc1ccc(S(=O)(=O)NC(=O)N[C@@H]2c3cc4c(cc3[C@@H](c3cc(OC)c(O)c(OC)c3)[C@H]3C(=O)OC[C@@H]32)OCO4)c(OC)c1`, the half-maximal inhibitory concentration (IC50) in assay [1] was 8.51 µM; in assay [2] it was 8.56 µM; in assay [3], 8.08 µM; in assay [4], 8 µM.
Regarding `COc1cc([C@@H]2c3cc4c(cc3[C@@H](NC(=O)NS(=O)(=O)c3ccc(Cl)cc3)[C@H]3COC(=O)[C@H]23)OCO4)cc(OC)c1OC`, the IC50 in assay [1] worked out at 1.75 µM; in assay [2] it was 2.01 µM; in assay [3], 1.72 µM; in assay [4] it was 1.89 µM.
Turning to `COc1cc([C@@H]2c3cc4c(cc3[C@@H](NC(=O)NS(C)(=O)=O)[C@H]3COC(=O)[C@H]23)OCO4)cc(OC)c1OC`, the IC50 in assay [1], in assay [2], in assay [3] and in assay [4] was more than 20 µM each time.
As to `COc1cc([C@@H]2c3cc4c(cc3[C@@H](NC(=O)NS(=O)(=O)Cc3ccccc3)[C@H]3COC(=O)[C@H]23)OCO4)cc(OC)c1O`, the IC50 in assay [1] was 11.2 µM; in assay [2], 14 µM; in assay [3], 11.8 µM; in assay [4], 8.63 µM.
Consider `COc1cc([C@@H]2c3cc4c(cc3[C@@H](NC(=O)NS(=O)(=O)c3ccc(C(C)C)cc3)[C@H]3COC(=O)[C@H]23)OCO4)cc(OC)c1O`, for which the concentration for half-maximal inhibition (IC50) in assay [1] amounted to 9.32 µM; in assay [2], 8.35 µM; in assay [3], 9.51 µM; in assay [4], 7.72 µM.
Turning to `COc1cc([C@@H]2c3cc4c(cc3[C@@H](NC(=O)NS(=O)(=O)c3ccc(F)cc3)[C@H]3COC(=O)[C@H]23)OCO4)cc(OC)c1O`, the IC50 was found to be 9.61 µM in assay [1], 7.92 µM in assay [2], 9 µM in assay [3] and 7.82 µM in assay [4].
In the case of `COc1cc([C@@H]2c3cc4c(cc3[C@@H](NC(=O)NS(=O)(=O)c3ccc5ccccc5c3)[C@H]3COC(=O)[C@H]23)OCO4)cc(OC)c1O`, the concentration for half-maximal inhibition (IC50) was determined as 10.5 µM in assay [1], 8.62 µM in assay [2], 9.7 µM in assay [3] and 8.49 µM in assay [4].
Regarding `COc1cc([C@@H]2c3cc4c(cc3[C@@H](NC(=O)NS(C)(=O)=O)[C@H]3COC[C@H]23)OCO4)cc(OC)c1OC`, the half-inhibitory concentration (IC50) in assay [1], in assay [2], in assay [3] and in assay [4] was more than 20 µM each time.
For the compound `COc1cc([C@@H]2c3cc4c(cc3[C@@H](NC(=O)NS(=O)(=O)c3ccccc3)[C@H]3COC(=O)[C@H]23)OCO4)cc(OC)c1O`, the concentration for half-maximal inhibition (IC50) is 8.1 µM in assay [1], 8.76 µM in assay [2], 8.38 µM in assay [3] and 8.25 µM in assay [4].
Regarding `COc1cc([C@@H]2c3cc4c(cc3[C@@H](NC(=O)NS(=O)(=O)c3ccc(C)cc3)[C@H]3COC(=O)[C@H]23)OCO4)cc(OC)c1OC`, the IC50 in assay [1], in assay [2], in assay [3] and in assay [4] was more than 20 µM each time.
